From PubChem
Compounds with a hit are over-represented: about 4.5% of the library has one in this group of screens.
MrgX1 antagonist: human MrgX1 receptor antagonism, primary screen; MRGX1-HEK293 calcium flux, Fluo-4, BAM8-22 antagonism; hits give low values; 310,000 tested, 1.3% active; B-score at 10 µM;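 active means calcium-response B-score plate-corrected more than 3 library SD below zero, starting fluorescence within 5 deviations, no agonist response on first addition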;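 further: peak minus trough fluorescence over baseline after final BAM8-22 challenge near maximal dose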
Target sequence (Q96LB2 whole entry, looked up): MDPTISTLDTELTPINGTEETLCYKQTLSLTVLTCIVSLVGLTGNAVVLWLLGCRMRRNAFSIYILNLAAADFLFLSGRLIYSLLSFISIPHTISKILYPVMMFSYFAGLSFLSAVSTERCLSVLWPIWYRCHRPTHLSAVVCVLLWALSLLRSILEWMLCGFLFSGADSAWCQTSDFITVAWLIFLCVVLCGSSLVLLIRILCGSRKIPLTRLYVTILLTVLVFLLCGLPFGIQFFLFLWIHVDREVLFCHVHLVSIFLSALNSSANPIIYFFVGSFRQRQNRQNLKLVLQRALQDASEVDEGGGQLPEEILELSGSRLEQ
RGS4 inh: human RGS4 inhibition; P49798; HEK293 M3R/RGS4 inducible, Fluo-4 calcium flux; hits give high values; triggered by carbachol at its EC20; B-score at 10 µM; 310,000 tested, 0.45% active; AID 463165;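 active means B-score, a plate-corrected calcium signal, over three deviations above library mean, with baseline fluorescence within five deviations of library mean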;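 further: RGS4 expression induced by doxycycline in cells with stable M3 receptor; B-score is computed from the integrated fluorescence ratio over baseline after carbachol; higher B-score means a larger calcium signal and so more RGS4 inhibition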
Target sequence (P49798 whole entry, looked up): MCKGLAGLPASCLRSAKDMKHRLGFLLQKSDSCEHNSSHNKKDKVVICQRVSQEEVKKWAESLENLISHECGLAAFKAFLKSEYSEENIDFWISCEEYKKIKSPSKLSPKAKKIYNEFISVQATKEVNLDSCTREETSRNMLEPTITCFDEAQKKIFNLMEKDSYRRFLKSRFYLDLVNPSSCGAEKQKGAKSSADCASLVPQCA
MrgX1 agonist: agonists of human MrgX1 receptor; Q96LB2; MrgX1-HEK293 cells, Fluo-4 calcium fluorescence, agonist mode; hits give high values; B-score at 10 µM; 310,000 tested, 0.44% active; AID 588627;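 active means calcium response B-score plate-corrected fluorescence ratio at least 3 library SD, with starting fluorescence B-score inside 5 SD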
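Test system: Stable human MrgX1 HEK293 cell line | Schedule: Overnight plating before 1 h dye loading | Read-out basis: Baseline-normalised fluorescence change ratio, B-scored | Detection: Kinetic calcium dye fluorescence, Fluo-4 NW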
RGS4 act: RGS4 potentiation or activation; 310,000 tested, 0.92% active; AID 463111; B-score at 10 µM; HEK293 M3R/inducible RGS4, carbachol calcium flux Fluo4; hits give low values;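 active means B-score of the integrated calcium signal more than 4 SD below the library mean, with starting fluorescence not abnormally high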;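 further: negative B-score means reduced calcium response which marks RGS4 activation or potentiation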
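System – HEK293 FlpIn-TREx cells, stable M3R, doxycycline-inducible RGS4 · Reagent – ECmax carbachol challenge · Times – compound preincubation 20 min at room temperature before agonist · Technique – Fluo4 fluorescence kinetic imaging of calcium · Measure – B score of integrated Fluo4 ratio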
PHOSPHO1 block: blocks human PHOSPHO1 phosphatase activity | Q8TCT1 | inhibition, % at 13.3 µM | 290,000 tested, 1.1% active | recombinant PHOSPHO1, absorbance phosphatase assay; in the data active means inhibition above about 60%
MrgX1 allo act: human MrgX1 positive allosteric modulation, primary screen; B-score at 10 µM; Q96LB2; MrgX1-HEK293, Fluo-4 calcium flux, FDSS; hits give high values; 310,000 tested, 0.63% active;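 active means plate-corrected calcium response at least 3 library SD above typical, normal starting fluorescence, not activating the receptor alone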;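 further: compound read alongside a low EC10 to EC30 dose of BAM8-22 agonist; peak minus trough fluorescence over baseline measured at the second addition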
RGS4 act valid: confirmation of RGS4 activators. shares compounds with RGS4 act. HEK293 M3R/RGS4 inducible, carbachol calcium flux Fluo4. inhibition, % at 10 µM. 1,100 tested, 89% active;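 active means inhibition above 3 SD of the buffer control wells, cut at about 41% in these data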;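 further: signal is the integrated peak-minus-minimum Fluo4 fluorescence over baseline ratio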
M3R Ca counter: RGS4 activator counter-screen hit in non-induced cells; 1,100 tested, 82% active; shares compounds with RGS4 act; HEK293 M3R non-induced RGS4, Fluo4 calcium flux; after carbachol challenge at its EC90; inhibition, % at 10 µM;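 active means inhibition exceeding 3 SD of buffer-only control wells, cut at about 26% in these data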;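 further: percent drop in integrated peak-minus-baseline over baseline Fluo4 ratio after carbachol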
Of the large screens only hits and unclear results are named; the others gave an inactive call (follow-up assays come after a bar, where shown).

COc1ccc(CNC(=O)CCS(=O)(=O)c2cc3c(cc2Cl)NC(=O)CO3)cc1	none
CC(C)Oc1cccc(C(=O)NC(=S)Nc2ccc(N3CCN(C)CC3)cc2)c1	RGS4 act -11 | RGS4 act valid 92 | M3R Ca counter 93
O=C(c1ccccc1)N1CCN(CC(O)Cn2ccc3ccccc32)CC1 (stereo not drawn)	PHOSPHO1 block 66
COc1ccc(/C=C(\C#N)C(=O)c2cccn2C)cc1	none
C=CCN(CC=C)C(=O)c1cc2ccccc2c(=O)o1	none
CN(C)CCNC(=O)c1cc2c(s1)-c1ccc(Cl)cc1SC2	RGS4 act -13 | RGS4 act valid 94 | M3R Ca counter 93
CCn1ccnc1CNC(=O)CC1C(=O)NCCN1CC(c1ccccc1)c1ccccc1 (stereo not drawn)	none
Cc1ccccc1N1CCN(C2CCCN(C(=O)c3cn4cccc(C)c4n3)C2)CC1 (stereo not drawn)	RGS4 act -9.7 (no result: MrgX1 antagonist, MrgX1 agonist, MrgX1 allo act) | RGS4 act valid 50 | M3R Ca counter inactive
Cc1ccc(C(=O)C[n+]2cc(Br)cc(Br)c2)cc1	MrgX1 allo act 15
C/C(=N\O)C(C)(C)Nc1ccc(Br)cc1	MrgX1 agonist 26.5
CC(Oc1cccc2cccnc12)C(=O)N/N=C/c1ccc2c(c1)OCO2 (stereo not drawn)	RGS4 act -13 (no result: PHOSPHO1 block) | RGS4 act valid inactive | M3R Ca counter inactive
Cc1ccc(-c2onc(C)c2C)cc1S(=O)(=O)N1CCOc2ccccc21	RGS4 act -8.1 | RGS4 act valid 73 | M3R Ca counter 84
CCOC(=O)c1c(C)oc2c1c(C(c1cccnc1)N1CCOCC1)c(O)c1ccccc12 (stereo not drawn)	PHOSPHO1 block 79
Cc1ccc(C(=O)NCC(=O)OC(C)C(=O)Nc2ccc(N3CCOCC3)cc2)s1 (stereo not drawn)	none
CN(CC/C=C1/c2ccccc2CSc2ccccc21)CCCO	RGS4 act -9.5 | RGS4 act valid 91 | M3R Ca counter 65
Cc1ccc2nc(C(O)C(O)c3nc4ccc(C)cc4[nH]3)[nH]c2c1 (stereo not drawn)	none
COC(=O)c1sc(-c2ccc(Cl)cc2)cc1N	RGS4 act -7.7 | RGS4 act valid inactive | M3R Ca counter inactive
O=C(O)c1cccc(NC(=S)NC(=O)c2ccc(-c3ccc(Cl)cc3)o2)c1	none
CCCCN(C(=O)c1ccc2c(c1)OCO2)c1ccccc1	none
Cc1ccccc1N1CCN(C2CCCN(C(=O)CCN3CCCCO3)C2)CC1 (stereo not drawn)	none
Cc1ccccc1Cn1c2ccccc2c2cnn(CC(=O)N3CCN(c4ccccc4)CC3)c(=O)c21	none (no result: MrgX1 antagonist, RGS4 inh, MrgX1 agonist, RGS4 act, MrgX1 allo act)
O=S(=O)(NCc1csc(-c2cccs2)n1)c1cccs1	RGS4 act -8 | RGS4 act valid inactive | M3R Ca counter inactive
COc1ccc(-c2nnc3sc(C4CCCCC4)nn23)cc1OC	none
O=C(COC(=O)c1ccccc1NCCO)NCCc1ccccc1	none (no result: PHOSPHO1 block)
COc1ccc(C(=O)C2CCCN(C/C=C/c3ccccc3OC)C2)c(OC)c1 (stereo not drawn)	RGS4 act -9.3 | RGS4 act valid 88 | M3R Ca counter 84
CC(C)(CO)CNC(=O)CCc1nnc(-c2ccc(-c3ccccc3)cc2)o1	none
COc1ccc(C(=O)OCCN2C(=O)c3ccccc3C2=O)cc1	RGS4 act -8.7 | RGS4 act valid 40 | M3R Ca counter 84
CCSc1nc(N2CCOCC2)c2c(c1C#N)CC(C)(C)N(C)C2	none
Clc1ccc2ccc3cccnc3c2n1	PHOSPHO1 block 61
O=C(Nc1nnc(-c2ccncc2)o1)c1cccc(N2C(=O)CCC2=O)c1	none
COc1ccc(S(=O)(=O)N2CCCCC2)cc1NC(=O)C1COc2ccccc2O1 (stereo not drawn)	RGS4 act -13 (no result: PHOSPHO1 block) | RGS4 act valid 74 | M3R Ca counter 84
CCOC(=O)c1ccc(N=c2ssnc2Cl)cc1	PHOSPHO1 block 77.2 (no result: MrgX1 antagonist, MrgX1 agonist, MrgX1 allo act)
Cc1cccc(Cn2cc(/C=C/[N+](=O)[O-])c3ccccc32)c1	none
COc1ccc(S(=O)(=O)NC(C)C(=O)N2CCCC2)cc1C (stereo not drawn)	none
COCc1cc(C)nc(OCC(=O)N/N=C/c2ccc(-c3cc([N+](=O)[O-])ccc3Cl)o2)c1C#N	none
COc1ccc(-c2nc(CS(=O)CC(=O)NC3CCCC3)c(C)o2)cc1 (stereo not drawn)	PHOSPHO1 block 70.0
CS(=O)(=O)N1N=C(c2ccc3nccnc3c2)CC1c1ccccc1 (stereo not drawn)	MrgX1 allo act 6.5
CC(=O)Nc1ccc(CN2CCN(C3CCCC3)C(CCO)C2)cc1 (stereo not drawn)	RGS4 act -8 | RGS4 act valid 88 | M3R Ca counter 52
Cc1ccnc(NC(=O)c2cccc3ccccc23)c1	none
O=C(CNCCC1=CCCCC1)Nc1ccc(N2CCCCCC2)cc1	RGS4 act -10 | RGS4 act valid 94 | M3R Ca counter 92
Cc1ccc(C(=O)N2CCN(c3ccc(NC(=O)COc4ccccc4C)cc3)CC2)cc1	RGS4 act -8.4 | RGS4 act valid 61 | M3R Ca counter 39
O=C(Nc1nc(-c2ccccc2)cs1)c1ccc(N2CCOCC2)c([N+](=O)[O-])c1	MrgX1 antagonist -7.37
CC1CCCN(CC(=O)Nc2ccc(S(=O)(=O)N3CCCC3)cc2)C1 (stereo not drawn)	RGS4 act -9.2 | RGS4 act valid 85 | M3R Ca counter 41
CCOC(=O)[C@@H]1[C@H]2COc3ccc(Br)cc3[C@H]2N2C(=O)N(c3ccc(F)cc3)C(=O)[C@]12C	none
CC(=O)c1sc(NC(=O)c2ccccc2)nc1-c1ccccc1	none
COc1cc(C(=O)NCc2ccc3c(c2)OCO3)c([N+](=O)[O-])cc1OC	none
CN1CCCC(CC2Oc3ccccc3Sc3ccccc32)C1 (stereo not drawn)	RGS4 act -9.1 | RGS4 act valid 93 | M3R Ca counter 92
CN1CCN(CC#CCC(O)(c2ccccc2)c2ccccc2)CC1	none
Cc1nc2ccccc2c2oc(C(=O)N3CCN(C(=O)c4ccco4)CC3)cc12	none
CS(=O)(=O)c1nc(-c2ccco2)cc(C(F)(F)F)n1	RGS4 act -7.03
CCCn1nc([N+](=O)[O-])c(C(C#N)c2nc3ccccc3s2)c(Cl)c1=O (stereo not drawn)	MrgX1 agonist 28.9
COc1ccc(-c2nc3ccccc3c(=O)n2CCOc2ccc(C)cc2C)cc1	none
COc1ccccc1C(=O)NCCC(=O)NNC(=O)c1ccccc1O	none (no result: PHOSPHO1 block)
O=C(CSc1ccc2nnc(-c3cccnc3)n2n1)NCc1ccco1	none
O=C(N/N=C/c1ccc(F)cc1)c1cccc(NC(=O)c2ccc(F)cc2)c1	RGS4 act -7.3
C/C(Cl)=C/Cn1c(N2CCCC2)nc2c1c(=O)[nH]c(=O)n2C	none
COc1ccc(C2c3cc(OC)c(OC)cc3CCN2C2CC(=O)N(c3ccccc3)C2=O)cc1OC (stereo not drawn)	none
